Source: PubChem BioAssay
Hits are enriched below; roughly 2.8% of the tested compounds scored in any of these assays.
NPY1 pot ag: human NPY-Y1 potentiation or agonism, primary screen; P25929; 220,000 compounds, 0.37% hits; NPY-Y1 expressing cells, potentiator/agonist activation; activation, % at 3.6 µM; AID 1304; in the data active = activation above about 33%, passing the limit was not always enough;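 also: cells stimulated with NPY at EC10 then isoproterenol at EC100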
Target sequence (P25929 whole entry, looked up): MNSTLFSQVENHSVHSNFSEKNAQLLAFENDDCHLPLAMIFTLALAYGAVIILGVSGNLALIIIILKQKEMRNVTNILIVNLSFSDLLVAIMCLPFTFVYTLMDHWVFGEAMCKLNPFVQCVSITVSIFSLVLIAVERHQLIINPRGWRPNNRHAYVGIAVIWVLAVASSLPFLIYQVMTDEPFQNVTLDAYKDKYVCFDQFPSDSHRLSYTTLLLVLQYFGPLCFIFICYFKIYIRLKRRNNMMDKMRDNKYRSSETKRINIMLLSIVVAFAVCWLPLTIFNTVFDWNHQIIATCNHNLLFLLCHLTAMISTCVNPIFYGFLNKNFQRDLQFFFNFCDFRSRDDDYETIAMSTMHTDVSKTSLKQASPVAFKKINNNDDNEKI
NPY Y2 blocker: NPY-Y2 (human) receptor antagonism; P49146; inhibition, % at 2.7 µM; NPY-Y2 expressing cells, antagonist mode; AID 793; 140,000 compounds, 0.99% hits; in the data active = inhibition above about 17%
EP2 antag: inhibitors of human EP2 prostaglandin E2 receptor; inhibition, % at 25 µM; 260,000 compounds, 0.52% hits; AID 1422; C6 glioma cells expressing human EP2, cAMP TR-FRET; cells stimulated with saturating PGE2;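 active = percent inhibition above 40 after rounding to a whole number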;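 also: rat C6 glioma host cells with rolipram phosphodiesterase inhibitor present; the protocol text gives 20 µM as final concentration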
NPY-Y1 antag: blocks the human neuropeptide Y Y1 receptor; inhibition, % at 3.6 µM; HEK293-CNG Y1 cells, membrane potential fluorescence; NPY at EC95, then isoproterenol; 200,000 compounds, 1% hits; P25929;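 active = inhibition above the campaign mean inhibition of all tested compounds plus 3 SD, cut at about 20% in these data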
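Material: Y1- and CNG-channel-expressing HEK293 cells / Probe or stimulus: NPY 25 nM then isoproterenol 1 µM plus Ro 20-1724 25 µM / Doses: 3.6 µM single dose, DMSO 0.4% / Schedule: compound incubation 1 h at room temperature, readout 45 min post-stimulation / Signal: membrane potential fluorescence / Benchmarks: isoproterenol-only wells as full block versus NPY-plus-isoproterenol wells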
NPY-Y2 PAM-ag: potentiators or agonists of human neuropeptide Y receptor Y2 | P49146 | 220,000 compounds, 0.45% hits | activation, % at 3.6 µM | cells expressing NPY-Y2, potentiator/agonist read-out; in the data active = activation above about 27%;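 also: cells stimulated with NPY near EC25 plus isoproterenol at EC100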
EP2 modulator: modulates human prostaglandin E2 receptor EP2 signaling; P43116; EP2-expressing cells, cAMP HTRF FRET, PGE2 co-stimulation; induction, % at 25 µM; 260,000 compounds, 0.83% hits;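 active = compounds whose cAMP rise, as percent of the full-agonist control response, exceeds 60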;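 also: rat C6 glioma line stably carrying human EP2 under a CMV promoter; the protocol text gives 20 µM as final concentration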
EP2 confirm: human EP2 receptor cAMP induction, negative in counter-screens; shares compounds with EP2 modulator; C6 glioma EP2 cells, cAMP HTRF induction; plus low (about EC15) PGE2 agonist; calls only at 20 µM (by protocol); 1,300 compounds, 47% hits; AID 1080;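 active = cAMP induction above 50% in the main assay while under 30% in all four parallel counter assays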;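 also: rat C6 glioma cells stably expressing human EP2 receptor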
A number is an active result; - = inactive; . = not tested or not shown; + = active, no number; ! = not active in a repeat.

SMILES	NPY1 pot ag	NPY Y2 blocker	EP2 antag	NPY-Y1 antag	NPY-Y2 PAM-ag	EP2 modulator	EP2 confirm
CCCCCSc1nnc(-c2ccccc2NC(C)=O)c(=O)[nH]1	-	.	-	-	-	-	.
O=C(CNCC1CCCCC1)Nc1ccccc1N1CCCCC1	-	-	-	-	-	65.7	+
O=C(CN1CCCCCCC1)Nc1ccc(Cl)cc1Cl	-	.	-	-	-	65.8	-
CCOC(=O)c1ccccc1NC(=O)CSc1ccccc1	-	-	-	-	-	78.8	-
Cc1nn(CC(=O)NCCCn2ccnc2)c(=O)c2cc3sccc3n12	.	.	.	.	.	-	.
COc1ccccc1N(CC(=O)N1CCN(c2ccccc2F)CC1)S(C)(=O)=O	.	.	-	.	.	-	.
CCC(=O)N1CCN(c2ccc(NC(=O)c3ccccc3C)cc2)CC1	.	.	-	.	.	-	.
CCOC(=O)c1ccccc1NC(=O)COc1ccccc1	-	-	-	-	-	79.3	-
FC(F)(F)c1nnc(-c2ccccc2)nc1Sc1ccc(Cl)cc1	-	-	-	-	-	-	.
Cc1cc(C)c2sc(N(CCN(C)C)C(=O)c3c(F)cccc3F)nc2c1	-	.	-	-	-	-	.
S=c1[nH]nc(Cc2ccccc2)n1Cc1ccco1	-	-	-	-	-	-	-
O=C(N/N=C/c1ccccc1)c1ccc(N2CCOCC2)c([N+](=O)[O-])c1	-	-	-	-	-	-	.
COc1ccc(C2(C(=O)N3CCC(n4nc(-c5ccco5)ccc4=O)CC3)CC2)cc1	.	.	.	.	.	-	.
COc1cccc(C(O)CN2CCC3(CC2)CC(O)c2cc(F)ccc2O3)c1 (centres undefined)	.	.	-	.	.	-	.
CCOc1ccc(Cl)cc1S(=O)(=O)N1CCN(c2ccc(C)c(C)c2)CC1	-	-	-	-	-	-	.
COc1cc(/C=C2\SC(=S)N(CCC(=O)Nc3ccccc3C)C2=O)cc(OC)c1OC	.	.	-	.	.	-	.
CCCOc1ccc(Cl)cc1CNc1ccccc1	-	.	-	-	-	73.0	+
CCOC(=O)c1c(C=O)c(C)n(Cc2ccccc2Cl)c1C	-	-	-	-	-	72.2	-
CCc1ccc2[nH]c(=O)c(CN(Cc3ccco3)C(=O)Nc3ccccc3Cl)cc2c1	.	.	-	.	.	-	.
Cc1ccc(S(=O)(=O)NCC(=O)OCN2C(=O)c3ccccc3C2=O)cc1	-	-	-	-	-	67.5	-
CCOP(=O)(c1ccccc1)c1nc(-c2ccccc2C)oc1N1CCCCC1 (centres undefined)	-	-	-	-	-	69.9	+
COc1ccccc1CNc1cc(C)ccc1C	-	-	-	-	-	66.1	-
Cc1ccccc1OCc1nc2ccccc2c(=O)n1/N=C/c1ccco1	-	-	-	-	-	66.8	-
CCSc1cc(N2CCOCC2)nc(-c2ccc(Cl)cc2)n1	-	-	-	-	-	76.0	+
c1ccc(COc2ccccc2-c2nc3cnccn3c2NCC2CCCO2)nc1 (centres undefined)	.	.	.	.	.	-	.
SMILES	NPY1 pot ag	NPY Y2 blocker	EP2 antag	NPY-Y1 antag	NPY-Y2 PAM-ag	EP2 modulator	EP2 confirm
O=C(c1ccccc1)N1N=C(c2ccccc2)CC1c1ccccc1O (centres undefined)	-	.	-	-	-	84.8	+
CSc1ccccc1NC(=O)COc1ccc(Cl)cc1C	-	-	-	-	-	66.5	+
Nc1ccccc1CCCC(=O)O	.	.	-	.	.	107.1	-
Cc1ccc2cc(C(c3nnnn3Cc3ccc(F)cc3)N3CCC(O)CC3)c(=O)[nH]c2c1 (centres undefined)	.	.	-	.	.	-	.
CCn1c(-c2ccsc2)nc2c1c(=O)[nH]c(=O)n2Cc1ccccc1	-	-	-	-	-	-	.
Cc1cc(C)nc(N2CCC(C(=O)NNC(=O)Cc3ccccc3)CC2)n1	-	.	-	.	-	-	.
N#CCSc1nccc(-c2cc(Cl)sc2Cl)n1	-	-	-	-	-	-	.
CCOC(=O)C1CCN(CC(O)COCc2ccc3c(c2)OCO3)CC1 (centres undefined)	-	.	-	-	-	-	.
CC(C)Sc1cc(N2CCOCC2)nc(-c2ccccc2)n1	-	-	-	-	-	73.9	+
COc1cccc(N=c2oc3c(C)ncc(CO)c3cc2C(=O)Nc2ccccc2OC)c1	-	-	.	-	-	67.8	-
C=C(C)Cn1c(C)cc(C)c(S(=O)(=O)c2ccc(C)cc2)c1=O	-	.	-	-	-	86.6	+
